# Bioassay records deposited in PubChem BioAssay by several laboratories.
# Only some compounds are listed: those with a hit (about 1.5% of all), similar ones and a draw of the others.
# CHT PAM = human CHT allosteric activation. B-score at 10 µM. actives 0.49% (n = 310,000). CHT-expressing cells, membrane potential dye, choline EC20; active compounds read high; LV-AA mutant CHT in HEK293 cells. AID 488977. Q9GZV3;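 active = initial fluorescence not abnormally high and integrated response B-score, plate-corrected, over 3 SD above library mean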
# T cell modulator = modulates CD8 T cell binding to vesicles; 2C CD8+ T cell-vesicle binding, flow cytometry; active compounds read low; response (vesicle binding), % at 7 µM; actives 0.068% (n = 330,000);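 active = response, share of CD8 T cells binding vesicles, and their 90th percentile fluorescence all below set limits, cut at about 80% in these data, passing the limit was not always enough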;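 also: values below 100% mean blocked vesicle binding to the CD8+ T cells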
#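 incubation = binding step 1.5 h, 37 °C, antibody labelling 20 min, ice | test system = 2C mouse CD8+ T cells | read-out basis = percent CD8+ FL2 mean versus row control | controls = Peptide-free naked vesicles (low) and QL9 vesicles with 0.7% DMSO vehicle (high) | detection = flow cytometry of vesicle-bound cells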
# CHT block = human CHT choline transport inhibition. Q9GZV3. CHT-expressing cells, membrane potential dye, choline response; active compounds read low. B-score at 10 µM. actives 0.86% (n = 310,000). AID 488975;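 active = B-score over 3 SD under the library average, and starting fluorescence ratio not unusually high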;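 also: choline stimulus applied at its EC90 after an EC20 pre-addition; B-score computed on integrated fluorescence ratio after choline addition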
# VLA-4 inh = inhibition in a human VLA-4 binding assay. P13612. VLA-4 expressing cells, ligand binding flow cytometry. inhibition, % (about 7 µM as worked out from the volumes in the protocol). actives 0.2% (n = 330,000). AID 2557; in the data active = inhibition above about 50%
# Numbers without * were called inactive; i = inactive; . = no result given.
SMILES,CHT PAM,T cell modulator,CHT block,VLA-4 inh
O=C(N/N=C/c1ccc(OCc2ccccc2)cc1)c1cccs1,i,78*,i,-20
CCC(C)(C)C1CCC2(CC1)NC(=O)N(CC(=O)N1CCN(C(=O)c3ccco3)CC1)C2=O (centres undefined),.,665,.,-1
CC(C)N(Cc1ccccc1)C(=O)C1CCCN(c2ncnc3c2nc2n3CCCCC2)C1 (centres undefined),i,248,i,-5
CC(C)(C)C(=O)Nc1nc(=S)ss1,i,578,-5.5*,-18
C=CCC[C@H](Cc1ccc(F)cc1)C(=O)OC[C@H](C)NC(=O)[C@@H](CC=C)CC(=O)N[C@H](CO)Cc1ccccc1,.,61*,.,-12
COc1ccc(N2CCN(c3ncnc4scc(-c5ccc(C)cc5)c34)CC2)cc1,i,388,i,6
Cc1ccc(COC(=O)c2cc([N+](=O)[O-])ccc2N2CCOCC2)cc1,6.4*,272,i,24
CCC(C)(C(=O)NC1CCCC1)N(Cc1cccs1)C(=O)Cc1cccs1 (centres undefined),i,35*,i,1
O=[N+]([O-])c1cc2cccnc2c2ncccc12,7*,218,i,10
CCN1CCc2c(OCC(=O)Nc3cccc(C)c3C)cccc2C1=O,i,67*,i,-1
COc1ccc(-n2cccc2/C=C2\C(=N)N3N=C(c4ccco4)SC3=NC2=O)cc1,i,553,i,3
CC1=CC(C)C2(COC(=O)Nc3ccccc3)COC(C)C1C2C (centres undefined),i,528,i,21
COc1cc(C(=O)Nc2nnc(-c3sccc3C)s2)cc(OC)c1OC,i,80*,i,-18
Cc1ccc(C(=O)O)cc1N1C(=O)c2cccc3c([N+](=O)[O-])ccc(c23)C1=O,i,732,-5*,-1
O=C(COC(=O)C1CCC1)NC(=O)c1ccccc1,i,0.0*,i,-1
O=C(Nc1ccccn1)Nc1ccccc1Cl,i,163,i,-4
O=C(c1ccco1)N1CCC(c2nc(-c3ccc(F)cc3)no2)CC1,i,543,i,4
CN(Cc1c(C(=O)N/N=C/c2ccc(O)cc2)nnn1-c1nonc1N)c1ccccc1,i,579,i,1
Cc1ccc(CCC2C3=C(CCCC3=O)OC3=C2C(=O)CCC3)cc1,i,0.0*,i,-23
CN(C)CCNc1oc(-c2ccccc2Cl)nc1S(=O)(=O)c1ccccc1,.,0.0*,.,12
CC(=O)c1c(O)c2ccccc2n(Cc2ccccc2)c1=O,i,58*,i,-22
C=C1[C@@H](O)[C@@H]2O[C@]3(CC[C@H](/C=C/[C@@H](C)[C@@H]4CC(C)=CC5(O[C@H](C[C@@](C)(O)C(=O)OC)CC[C@H]5O)O4)O3)CC[C@H]2O[C@@H]1[C@@H](O)C[C@H](C)[C@H]1OC2(CCCCO2)CC[C@H]1C (some centres undefined),.,266,.,36
CC[n+]1ccc2cc(OC)c(OC)cc2c1Cc1ccc(OC)c(OC)c1,6.3*,287,i,4
CCn1c(SCc2nc3ccccc3s2)nnc1-c1cccs1,i,262,i,-16
Cc1c(C(=O)N2CCC(C)CC2)oc2ccc3c(c12)C(O)CC1(CCCCC1)O3 (centres undefined),i,741,i,4
SMILES,CHT PAM,T cell modulator,CHT block,VLA-4 inh
COc1cccc(OC)c1-c1nnc(-c2cn(C)c3ccccc23)o1,i,33*,i,13
Cc1ccn2c(=O)nc(SCC(=O)N3CCCC3)nc2c1,i,415,i,5
O=C(O)CCCN1C(=O)/C(=C\c2ccccc2OCc2ccccc2)SC1=S,i,363,-7.7*,-7
CCc1ccc(-c2ccc(C(=O)O)cc2)nc1,i,33*,i,14
COc1cc(/C=N/NC(=O)c2ccc(NS(=O)(=O)c3cccs3)cc2)cc(OC)c1O,.,80*,.,-4
Cc1cc(Cl)ccc1OCC(=O)OCC(=O)N1CCC(C(N)=O)CC1,.,387,.,-14
CC(=O)N1N=C2/C(=C/c3ccccc3)CCCC2C1c1ccccc1 (centres undefined),i,71*,i,33
O=C(Oc1ccc(-c2nnco2)cc1)N1CCCCC1,i,76*,i,9
O=C(NNC(=O)c1ccccc1C(=O)O)c1ccc(-c2ccccc2)cc1,i,318,-6.7*,-8
COc1ccccc1NS(=O)(=O)c1cc(N)ccc1N1CCOCC1,.,269,.,1
CN(C(=O)CSc1nc2ccccc2c(=O)n1-c1ccc(F)cc1F)C1CCS(=O)(=O)C1 (centres undefined),.,319,.,-10
Cc1ccc2[nH]c(=O)cc(C(=O)OC(C)C)c2c1,i,253,i,4
